Reference: ChEMBL document CHEMBL1649124, “Genetic variability among ampC genes from acinetobacter genomic species 3” (Antimicrob Agents Chemother, 2009)
Converted amounts (≈) assume the structure as drawn.

How the values were obtained:
Format in all cases: functional
Acinetobacter pittii [1] = test: Antibacterial activity against Acinetobacter genomosp. 3 isolate 128 by Etest method in presence of efflux pump inhibitor PAN
Acinetobacter pittii [2] = test: Antibacterial activity against Acinetobacter genomosp. 3 isolate 109 by Etest method
How it was run: (§1)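 MICs for AG3 clinical isolates were read by Etest following the manufacturer's instructions. Isolates were stored at –80°C in 10% Brucella glycerol broth before testing.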

Acinetobacter pittii [3] = test: Antibacterial activity against Acinetobacter genomosp. 3 isolate 52 by Etest method in presence of efflux pump inhibitor PAN
Escherichia coli [4] = test: Antibacterial activity against Escherichia coli DH5alpha carrying ampC gene of Acinetobacter genomosp. 3 isolate 56 by Etest method
How it was run: (§2)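 E. coli DH5α expressing the AG3 isolate ampC gene, PCR-amplified (high-fidelity system, 28 cycles) and cloned into BamHI/HindIII sites of pBGS18 (kanamycin marker) under the CTX-M-14 β-lactamase promoter. Grown at 37°C in LB, with kanamycin 50 µg/ml when needed. β-Lactam MICs determined by Etest per the manufacturer's instructions.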

Acinetobacter pittii [5] = test: Antibacterial activity against Acinetobacter genomosp. 3 isolate 21 by Etest method in presence of cloxacillin and efflux pump inhibitor PAN
Acinetobacter pittii [6] = test: Antibacterial activity against Acinetobacter genomosp. 3 isolate 243 by Etest method; how it was run: as §1
Acinetobacter pittii [7] = test: Antibacterial activity against Acinetobacter genomosp. 3 isolate 195 by Etest method in presence of cloxacillin; how it was run: as §1
Acinetobacter pittii [8] = test: Antibacterial activity against Acinetobacter genomosp. 3 isolate 69 by Etest method; how it was run: as §1
Acinetobacter pittii [9] = test: Antibacterial activity against Acinetobacter genomosp. 3 isolate 56 by Etest method in presence of cloxacillin; how it was run: as §1
Acinetobacter pittii [10] = test: Antibacterial activity against Acinetobacter genomosp. 3 isolate 20 by Etest method in presence of cloxacillin; how it was run: as §1
Acinetobacter pittii [11] = test: Antibacterial activity against Acinetobacter genomosp. 3 isolate 243 by Etest method in presence of efflux pump inhibitor PAN
Acinetobacter pittii [12] = test: Antibacterial activity against Acinetobacter genomosp. 3 isolate 103 by Etest method in presence of cloxacillin; how it was run: as §1
Acinetobacter pittii [13] = test: Antibacterial activity against Acinetobacter genomosp. 3 isolate 243 by Etest method in presence of cloxacillin; how it was run: as §1
Acinetobacter pittii [14] = test: Antibacterial activity against Acinetobacter genomosp. 3 isolate 128 by Etest method in presence of cloxacillin and efflux pump inhibitor PAN
Acinetobacter pittii [15] = test: Antibacterial activity against Acinetobacter genomosp. 3 isolate 21 by Etest method in presence of cloxacillin; how it was run: as §1
Acinetobacter pittii [16] = test: Antibacterial activity against Acinetobacter genomosp. 3 isolate 60 by Etest method; how it was run: as §1
Escherichia coli [17] = test: Antibacterial activity against Escherichia coli DH5alpha carrying ampC gene of Acinetobacter genomosp. 3 isolate 69 by Etest method; how it was run: as §2
Acinetobacter pittii [18] = test: Antibacterial activity against Acinetobacter genomosp. 3 isolate 69 by Etest method in presence of efflux pump inhibitor PAN
Acinetobacter pittii [19] = test: Antibacterial activity against Acinetobacter genomosp. 3 isolate 52 by Etest method in presence of cloxacillin and efflux pump inhibitor PAN
Acinetobacter pittii [20] = test: Antibacterial activity against Acinetobacter genomosp. 3 isolate 243 by Etest method in presence of efflux pump inhibitor CCCP
Acinetobacter pittii [21] = test: Antibacterial activity against Acinetobacter genomosp. 3 isolate 103 by Etest method in presence of cloxacillin and efflux pump inhibitor PAN
Acinetobacter pittii [22] = test: Antibacterial activity against Acinetobacter genomosp. 3 isolate 69 by Etest method in presence of cloxacillin and efflux pump inhibitor CCCP
Acinetobacter pittii [23] = test: Antibacterial activity against Acinetobacter genomosp. 3 isolate 52 by Etest method of efflux pump inhibitor CCCP
Acinetobacter pittii [24] = test: Antibacterial activity against Acinetobacter genomosp. 3 isolate 243 by Etest method in presence of cloxacillin and efflux pump inhibitor PAN
Acinetobacter pittii [25] = test: Antibacterial activity against Acinetobacter genomosp. 3 isolate 65 by Etest method in presence of cloxacillin; how it was run: as §1
Acinetobacter pittii [26] = test: Antibacterial activity against Acinetobacter genomosp. 3 isolate 103 by Etest method in presence of efflux pump inhibitor CCCP
Acinetobacter pittii [27] = test: Antibacterial activity against Acinetobacter genomosp. 3 isolate 60 by Etest method in presence of efflux pump inhibitor CCCP
Acinetobacter pittii [28] = test: Antibacterial activity against Acinetobacter genomosp. 3 isolate 128 by Etest method in presence of cloxacillin; how it was run: as §1
Acinetobacter pittii [29] = test: Antibacterial activity against Acinetobacter genomosp. 3 isolate 52 by Etest method; how it was run: as §1
Acinetobacter pittii [30] = test: Antibacterial activity against Acinetobacter genomosp. 3 isolate 90 by Etest method in presence of cloxacillin; how it was run: as §1
Acinetobacter pittii [31] = test: Antibacterial activity against Acinetobacter genomosp. 3 isolate 109 by Etest method in presence of efflux pump inhibitor CCCP
Acinetobacter pittii [32] = test: Antibacterial activity against Acinetobacter genomosp. 3 isolate 90 by Etest method in presence of efflux pump inhibitor CCCP
Acinetobacter pittii [33] = test: Antibacterial activity against Acinetobacter genomosp. 3 isolate 67 by Etest method; how it was run: as §1
Acinetobacter pittii [34] = test: Antibacterial activity against Acinetobacter genomosp. 3 isolate 128 by Etest method in presence of cloxacillin and efflux pump inhibitor CCCP
Acinetobacter pittii [35] = test: Antibacterial activity against Acinetobacter genomosp. 3 isolate 67 by Etest method in presence of cloxacillin and efflux pump inhibitor CCCP
Acinetobacter pittii [36] = test: Antibacterial activity against Acinetobacter genomosp. 3 isolate 103 by Etest method in presence of efflux pump inhibitor PAN
Acinetobacter pittii [37] = test: Antibacterial activity against Acinetobacter genomosp. 3 isolate 109 by Etest method in presence of cloxacillin and efflux pump inhibitor CCCP
Acinetobacter pittii [38] = test: Antibacterial activity against Acinetobacter genomosp. 3 isolate 69 by Etest method in presence of efflux pump inhibitor CCCP
Acinetobacter pittii [39] = test: Antibacterial activity against Acinetobacter genomosp. 3 isolate 60 by Etest method in presence of efflux pump inhibitor PAN
Acinetobacter pittii [40] = test: Antibacterial activity against Acinetobacter genomosp. 3 isolate 67 by Etest method in presence of cloxacillin and efflux pump inhibitor PAN
Acinetobacter pittii [41] = test: Antibacterial activity against Acinetobacter genomosp. 3 isolate 52 by Etest method in presence of cloxacillin; how it was run: as §1
Escherichia coli [42] = test: Antibacterial activity against Escherichia coli DH5alpha carrying ampC gene of Acinetobacter genomosp. 3 isolate 65 by Etest method; how it was run: as §2
Acinetobacter pittii [43] = test: Antibacterial activity against Acinetobacter genomosp. 3 isolate 65 by Etest method in presence of efflux pump inhibitor PAN
Escherichia coli [44] = test: Antibacterial activity against Escherichia coli DH5alpha carrying ampC gene of Acinetobacter genomosp. 3 isolate 20 by Etest method; how it was run: as §2
Acinetobacter pittii [45] = test: Antibacterial activity against Acinetobacter genomosp. 3 isolate 90 by Etest method in presence of efflux pump inhibitor PAN
Acinetobacter pittii [46] = test: Antibacterial activity against Acinetobacter genomosp. 3 isolate 56 by Etest method in presence of efflux pump inhibitor PAN
Acinetobacter pittii [47] = test: Antibacterial activity against Acinetobacter genomosp. 3 isolate 243 by Etest method in presence of cloxacillin and efflux pump inhibitor CCCP
Acinetobacter pittii [48] = test: Antibacterial activity against Acinetobacter genomosp. 3 isolate 195 by Etest method in presence of cloxacillin and efflux pump inhibitor PAN
Acinetobacter pittii [49] = test: Antibacterial activity against Acinetobacter genomosp. 3 isolate 67 by Etest method in presence of efflux pump inhibitor CCCP
Escherichia coli [50] = test: Antibacterial activity against Escherichia coli DH5alpha carrying ampC gene of Acinetobacter genomosp. 3 isolate 109 by Etest method; how it was run: as §2

## CC(=O)OCC1=C(C(=O)O)N2C(=O)[C@@H](NC(=O)Cc3cccs3)[C@H]2SC1 [CEPHALOTHIN]
Acinetobacter pittii [1]
  MIC: > 256 µg/mL
Acinetobacter pittii [2]
  MIC: > 256 µg/mL
Acinetobacter pittii [3]
  MIC: > 256 µg/mL
Escherichia coli [4]
  MIC: > 256 µg/mL
Acinetobacter pittii [5]
  MIC: 192 µg/mL
Acinetobacter pittii [6]
  MIC: > 256 µg/mL
Acinetobacter pittii [7]
  MIC: > 256 µg/mL
Acinetobacter pittii [8]
  MIC: > 256 µg/mL
Acinetobacter pittii [9]
  MIC: > 256 µg/mL
Acinetobacter pittii [10]
  MIC: > 256 µg/mL
Acinetobacter pittii [11]
  MIC: > 256 µg/mL
Acinetobacter pittii [12]
  MIC: 192 µg/mL
Acinetobacter pittii [13]
  MIC: 192 µg/mL
Acinetobacter pittii [14]
  MIC: 48 µg/mL
Acinetobacter pittii [15]
  MIC: > 256 µg/mL
Acinetobacter pittii [16]
  MIC: > 256 µg/mL
Escherichia coli [17]
  MIC: > 256 µg/mL
Acinetobacter pittii [18]
  MIC: > 256 µg/mL
Acinetobacter pittii [19]
  MIC: > 256 µg/mL
Acinetobacter pittii [20]
  MIC: > 256 µg/mL
Acinetobacter pittii [21]
  MIC: 192 µg/mL
Acinetobacter pittii [22]
  MIC: 24 µg/mL
Acinetobacter pittii [23]
  MIC: > 256 µg/mL
Acinetobacter pittii [24]
  MIC: 192 µg/mL
Acinetobacter pittii [25]
  MIC: 128 µg/mL
Acinetobacter pittii [26]
  MIC: > 256 µg/mL
Acinetobacter pittii [27]
  MIC: > 256 µg/mL
Acinetobacter pittii [28]
  MIC: 48 µg/mL
Acinetobacter pittii [29]
  MIC: > 256 µg/mL
Acinetobacter pittii [30]
  MIC: 192 µg/mL
Acinetobacter pittii [31]
  MIC: > 256 µg/mL
Acinetobacter pittii [32]
  MIC: > 256 µg/mL
Acinetobacter pittii [33]
  MIC: > 256 µg/mL
Acinetobacter pittii [34]
  MIC: 32 µg/mL
Acinetobacter pittii [35]
  MIC: 24 µg/mL
Acinetobacter pittii [36]
  MIC: > 256 µg/mL
Acinetobacter pittii [37]
  MIC: 24 µg/mL
Acinetobacter pittii [38]
  MIC: > 256 µg/mL
Acinetobacter pittii [39]
  MIC: > 256 µg/mL
Acinetobacter pittii [40]
  MIC: 128 µg/mL
Acinetobacter pittii [41]
  MIC: > 256 µg/mL
Escherichia coli [42]
  MIC: 192 µg/mL (≈ 484 µM)
Acinetobacter pittii [43]
  MIC: > 256 µg/mL
Escherichia coli [44]
  MIC: > 256 µg/mL
Acinetobacter pittii [45]
  MIC: > 256 µg/mL
Acinetobacter pittii [46]
  MIC: > 256 µg/mL
Acinetobacter pittii [47]
  MIC: 12 µg/mL
Acinetobacter pittii [48]
  MIC: > 256 µg/mL
Acinetobacter pittii [49]
  MIC: 192 µg/mL
Escherichia coli [50]
  MIC: > 256 µg/mL

## C[C@@H](O)[C@H]1C(=O)N2C(C(=O)O)=C(S[C@@H]3CN[C@H](C(=O)N(C)C)C3)[C@H](C)[C@H]12 [MEROPENEM]
Acinetobacter pittii [1]
  MIC: 0.125 µg/mL
Acinetobacter pittii [2]
  MIC: 0.38 µg/mL (≈ 0.991 µM)
Acinetobacter pittii [3]
  MIC: 0.38 µg/mL
Escherichia coli [4]
  MIC: 0.023 µg/mL (≈ 0.06 µM)
Acinetobacter pittii [5]
  MIC: 0.64 µg/mL
Acinetobacter pittii [6]
  MIC: 0.25 µg/mL (≈ 0.652 µM)
Acinetobacter pittii [7]
  MIC: 1 µg/mL
Acinetobacter pittii [8]
  MIC: 0.25 µg/mL (≈ 0.652 µM)
Acinetobacter pittii [9]
  MIC: 0.38 µg/mL
Acinetobacter pittii [10]
  MIC: 3 µg/mL
Acinetobacter pittii [11]
  MIC: 0.19 µg/mL
Acinetobacter pittii [12]
  MIC: 1.5 µg/mL
Acinetobacter pittii [13]
  MIC: 0.125 µg/mL
Acinetobacter pittii [14]
  MIC: 0.19 µg/mL
Acinetobacter pittii [15]
  MIC: 0.5 µg/mL
Acinetobacter pittii [16]
  MIC: 0.75 µg/mL (≈ 1.96 µM)
Escherichia coli [17]
  MIC: 0.023 µg/mL (≈ 0.06 µM)
Acinetobacter pittii [18]
  MIC: 0.25 µg/mL
Acinetobacter pittii [19]
  MIC: 0.5 µg/mL
Acinetobacter pittii [20]
  MIC: 0.25 µg/mL
Acinetobacter pittii [21]
  MIC: 0.75 µg/mL
Acinetobacter pittii [22]
  MIC: 0.19 µg/mL
Acinetobacter pittii [23]
  MIC: 0.38 µg/mL (≈ 0.991 µM)
Acinetobacter pittii [24]
  MIC: 0.19 µg/mL
Acinetobacter pittii [25]
  MIC: 0.19 µg/mL
Acinetobacter pittii [26]
  MIC: 1 µg/mL
Acinetobacter pittii [27]
  MIC: 0.5 µg/mL
Acinetobacter pittii [28]
  MIC: 0.25 µg/mL
Acinetobacter pittii [29]
  MIC: 0.5 µg/mL (≈ 1.3 µM)
Acinetobacter pittii [30]
  MIC: 1 µg/mL
Acinetobacter pittii [31]
  MIC: 0.25 µg/mL
Acinetobacter pittii [32]
  MIC: 1.5 µg/mL
Acinetobacter pittii [33]
  MIC: 0.5 µg/mL (≈ 1.3 µM)
Acinetobacter pittii [34]
  MIC: 0.094 µg/mL
Acinetobacter pittii [35]
  MIC: 0.19 µg/mL
Acinetobacter pittii [36]
  MIC: 0.75 µg/mL
Acinetobacter pittii [37]
  MIC: 0.19 µg/mL
Acinetobacter pittii [38]
  MIC: 0.25 µg/mL
Acinetobacter pittii [39]
  MIC: 0.19 µg/mL
Acinetobacter pittii [40]
  MIC: 0.25 µg/mL
Acinetobacter pittii [41]
  MIC: 0.19 µg/mL
Escherichia coli [42]
  MIC: 0.023 µg/mL (≈ 0.06 µM)
Acinetobacter pittii [43]
  MIC: 0.25 µg/mL
Escherichia coli [44]
  MIC: 0.023 µg/mL (≈ 0.06 µM)
Acinetobacter pittii [45]
  MIC: 0.38 µg/mL
Acinetobacter pittii [46]
  MIC: 0.094 µg/mL
Acinetobacter pittii [47]
  MIC: 0.094 µg/mL
Acinetobacter pittii [48]
  MIC: 1 µg/mL
Acinetobacter pittii [49]
  MIC: 0.25 µg/mL
Escherichia coli [50]
  MIC: 0.032 µg/mL (≈ 0.0834 µM)
